Experimental data from PubChem BioAssay AID624466 (The Scripps Research Institute Molecular Screening Center, 2012).
About 5,400 (1.5%) of roughly 360,000 compounds were called active.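 How the source made its calls: active means inhibition above a per-plate cutoff, the mean inhibition of test compounds on that plate plus 3 SD (cut at about 49% in these data); inactive means the rest.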 The sample as a whole holds a higher share of actives than the screen did.

Target: Trace amine-associated receptor 1 (Homo sapiens) (UniProt Q96RJ0)
Sequence (Q96RJ0 whole entry, looked up): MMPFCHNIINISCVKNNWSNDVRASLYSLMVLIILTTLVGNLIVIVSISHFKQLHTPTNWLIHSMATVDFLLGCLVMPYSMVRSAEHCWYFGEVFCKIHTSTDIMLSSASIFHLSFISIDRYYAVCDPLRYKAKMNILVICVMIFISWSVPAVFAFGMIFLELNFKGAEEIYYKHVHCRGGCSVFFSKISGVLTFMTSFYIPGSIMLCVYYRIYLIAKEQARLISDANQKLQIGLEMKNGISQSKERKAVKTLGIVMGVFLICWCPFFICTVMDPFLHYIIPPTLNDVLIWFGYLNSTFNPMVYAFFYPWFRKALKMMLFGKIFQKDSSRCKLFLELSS
Assay: blockers of beta-PEA-driven TAAR1 calcium signal – Fluo-8 calcium fluorescence, CHO RD-HGA16 cells, primary screen (AID 624466);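 further: 0% = DMSO plus EC80 beta-PEA response and 100% = DMSO alone without agonist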
Details: CHO RD-HGA16 TAAR1, Fluo-8 calcium fluorescence, antagonist; at 3 µM; stronger effect = higher value
Method in brief: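 Test system: hTAAR1-expressing CHO RD-HGA16 cells, Gα16-coupled; Probe or stimulus: EC80 β-phenethylamine stimulus; Compound dosing: single nominal final test compound concentration of 3 µM; Timing: 140 s kinetic read after compound, 140 s after agonist; Signal: Fluo-8 calcium-sensitive fluorescence; Measure: % inhibition of agonist calcium response; Controls: DMSO and EC80 PEA controls.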

Row | Structure (SMILES) | inhibition
1 | O=C(COC(=O)c1cc(S(=O)(=O)N2CCOCC2)ccc1Cl)NCCc1ccccc1 | -6.27% (inactive)
2 | COC(=O)Nc1nc2ccc(C(=O)C3CC3)cc2[nH]1 | -3.23% (inactive)
3 | O=C(C[C@H]1CC[C@H]2[C@@H](COC[C@H](O)CN2C(=O)c2ccccn2)O1)N1CCN(c2ccccc2)CC1 | -9.63% (inactive)
4 | CCC(c1nnnn1Cc1ccco1)N(Cc1cc2cc(OC)ccc2[nH]c1=O)C1CCCCC1 (configuration not stated) | -35.8% (inactive)
5 | COc1cccc(N(C(=O)C2COc3ccccc3O2)C(C(=O)NC2CCCCC2)c2ccc(O)cc2)c1 (configuration not stated) | -14.6% (inactive)
6 | NS(=O)(=O)c1ccc(CCNC(=O)c2ccc(Cl)c(S(=O)(=O)N3CCCCCC3)c2)cc1 | 48.9% (active)
7 | Cc1cccc(N2CCN(Cc3nc(C4CC4)no3)CC2)n1 | -31.7% (inactive)
8 | COC(=O)c1ccc2nc(-c3ccccc3)c(Cc3ccc(OC)cc3C)n2c1 | 3.43% (inactive)
9 | O=C(C(=O)N1CCC(CNC(=O)c2cccnc2Cl)CC1)c1cccs1 | -12.2% (inactive)
10 | C/C=N/N(c1ccccc1)c1ccccc1 | -13.2% (inactive)
11 | CCOC(=O)c1cc2cc(OC)ccc2n1C1CCN(C)CC1 | -4.73% (inactive)
12 | O=C(CN1CCN(c2ccc(O)cc2)CC1)NC1CCCc2ccccc21 (configuration not stated) | -0.58% (inactive)
13 | COc1ccc(CC(N)c2csc(NC(=O)NC(c3ccccc3)c3ccccc3)n2)cc1 (configuration not stated) | 12.4% (inactive)
14 | O=[N+]([O-])c1ccc(N/N=C/c2ccccc2)cc1 | 61.6% (active)
15 | CC(C)(C)n1ncc2c(=O)n(Cc3c(Cl)cccc3Br)cnc21 | 58.1% (active)
16 | COc1ccc(Cl)cc1N(CC(=O)N/N=C/c1ccc(OCC(N)=O)cc1)S(C)(=O)=O | 6.35% (inactive)
17 | COC(=O)C[C@@H]1C=C[C@@H](NC(=O)c2ccc3c(c2)OCO3)[C@@H](CO)O1 | 8.18% (inactive)
18 | COc1cc(NC(=O)c2cc(-c3ccc(F)cc3OC(C)C)n[nH]2)cc(OC)c1OC | 47.6% (inactive)
19 | CC(C)(C)C1CCC(=O)N2CCC[C@]2(c2ccccc2)C1 (some centres not stated) | -2.31% (inactive)

Row | Structure (SMILES) | inhibition
20 | Cc1ccc(C(=O)N/C(=C\c2cn(S(=O)(=O)N(C)C)c3ccccc23)C(=O)N2CCCC2)cc1 | 39.7% (inactive)
21 | CCOC(=O)N1CCN(C(=O)C[C@H]2C[C@@]3(C(=O)OC)C(=C[C@H](C4CCCC4)O[C@@H]3C)N(Cc3ccccc3)C2=O)CC1 | -6.31% (inactive)
22 | CCCCC[C@H](C)N1C[C@@H](COCc2ccccc2)Oc2cc(N3CC[C@@H](N(C)C)C3)ccc2S1(=O)=O | -6.02% (inactive)
23 | NC(=O)c1ccsc1NC(=O)COC(=O)COc1ccc(C=O)cc1 | 24.6% (inactive)
24 | O=C1/C(=C\c2ccc([N+](=O)[O-])cc2)CS(=O)(=O)C/C1=C/c1ccc([N+](=O)[O-])cc1 | 36.7% (inactive)
25 | O=C(NCCN1CCOCC1)[C@H](Cc1ccccc1)N1C(=O)c2ccccc2C1=O | -8.4% (inactive)
26 | CCCCOCC1CN(CCCC)S(=O)(=O)c2c(Oc3ccc(F)cc3)cccc2O1 (configuration not stated) | 30.2% (inactive)
27 | Cc1c(CNCCc2ccccc2)c(C(=O)O)c(C)n1-c1ccccc1 | 65.9% (active)
28 | COCOCCn1cc(CN2CCS(=O)(=O)N(Cc3ccc(-c4ccccc4)cc3)C(CC(C)C)C2=O)nn1 (configuration not stated) | 54.1% (active)
29 | S=c1nc2ccccc2c2nc(-c3cccnc3)[nH]n12 | 5.39% (inactive)
30 | C[C@H](NC(=O)c1ccccc1)C(=O)OCC(=O)c1c[nH]c2ccccc12 | 52.1% (active)
31 | CC(C)(C)S(=O)N1Cc2cc(C(=O)NCCCN3CCOCC3)nc(-c3cccc(-c4cc5ccccc5o4)c3)c2[C@H]1CCO (some centres not stated) | 8.67% (inactive)
32 | CCOC(=O)/C=C/c1ccccc1O | -4.54% (inactive)
33 | O=C(Nc1ccc(Br)cc1)C1CCC(=O)N1Cc1ccccc1Cl (configuration not stated) | 11.4% (inactive)
34 | Cc1ccccc1NC(=O)Cc1nc(COC(=O)c2cccnc2Cl)cs1 | 10.4% (inactive)
35 | Cn1c(=O)c2ccccc2n(CC(=O)Nc2ccc3c(c2)OCCO3)c1=O | -4.86% (inactive)
36 | C=CCCN(Cc1ccccc1)S(=O)(=O)c1ccccc1Br | 35.3% (inactive)
37 | COC(=O)[C@]12C[C@H](CC(=O)NCCc3ccccc3OC)C(=O)N(Cc3ccccc3)C1=C[C@H](C(C)C)O[C@@H]2C1CC1 | -27.5% (inactive)
38 | COC(=O)Nc1ccc(S(=O)(=O)Nc2cc(OC)nc(OC)n2)cc1 | -1.45% (inactive)

Row | Structure (SMILES) | inhibition
39 | COc1ccc(CN(C)C(=O)c2cc(-c3ccc(C)cc3C)nc3ccccc23)c(OC)c1OC | 72.6% (active)
40 | O=C(N/N=C/c1ccc(OCC2COCCO2)cc1)c1ccc(Br)cc1 (configuration not stated) | 18.2% (inactive)
41 | CCCCNC(=O)C[C@@H]1C[C@@]2(C(=O)OC)CC(C)(C)CC=C2N(Cc2ccco2)C1=O | -0.44% (inactive)
42 | CCN1CCN(C(=O)c2cc3cc4ccc(OC)cc4nc3s2)CC1 | 0.15% (inactive)
43 | CC(C)(C)Nc1c(N)c(=O)oc2ccccc12 | 15% (inactive)
44 | CCOc1cc(-c2nc3cc(C)ccn3c2NCC2CCCO2)ccc1O (configuration not stated) | 24.7% (inactive)
45 | COC(=O)C(C)N(C#N)c1nc(C)nc(C)n1 (configuration not stated) | -2.26% (inactive)
46 | O=C(O)Cn1cnc2c(NCc3ccccc3)ncnc21 | -23.5% (inactive)
47 | Cc1ccc(CNC(=O)c2ccccc2CCc2ccccc2)cc1 | 49.7% (active)
48 | C/C(=N\Nc1ccccc1)c1cccs1 | 8.01% (inactive)
49 | COc1ccc(-c2nc3cnccn3c2NC(C)(C)CC(C)(C)C)cc1O | 48.6% (active)
50 | COC(=O)[C@]12C[C@H](CC(=O)NCc3cccc(C(F)(F)F)c3)C(=O)N(Cc3ccc4c(c3)OCO4)C1=C[C@H](COCc1ccccc1)O[C@@H]2C | -19.1% (inactive)
51 | CC(C)NC(=O)N1Cc2cc(C(=O)NCC(F)(F)F)nc(-c3cccc(-c4cc5ccccc5o4)c3)c2[C@@H]1CCO | 51.9% (active)
52 | Cc1ccc(C)c(-c2nnc(NC(=O)CS(=O)(=O)c3ccccc3)o2)c1 | -13.2% (inactive)
53 | CCCc1ccc(OCC(=O)NNC(=S)NC(=O)c2ccco2)cc1 | 74.2% (active)
54 | O=S(=O)(NCc1ccco1)c1cnc(Cl)c(Cl)c1 | -4.49% (inactive)
55 | Nc1nonc1-n1nnc(C(=O)N/N=C/c2cc(Br)ccc2O)c1CSC1=NCCS1 | 18.1% (inactive)
56 | COc1ccc(CCNC(=O)COC(=O)Cc2ccccc2F)cc1 | -11.5% (inactive)
57 | COc1ccc(NC(=O)c2cc(-c3ccc(C)o3)nc3ccccc23)cc1 | 57.4% (active)
